Results: ChEMBL document CHEMBL1151172, “Further labdane and kaurane diterpenoids and other constituents from Plectranthus fruticosus” (2004)
≈ marks a conversion by molar mass, not a printed value. Calls of active or inactive are those of the source. The calls are words filed in the database; no cut-off is given here.

Columns and labels:
[1] = tested on: Pseudomonas aeruginosa; assay: Antimicrobial activity against Pseudomonas aeruginosa ATCC 27853 by serial broth microdilution method; assay type: functional, organism-based
Summary of the method: (§1)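 MIC by NCCLS serial broth microdilution in Mueller-Hinton broth. Compounds dissolved in DMSO and tested at graded concentrations from 250 to 7.8 µg/mL. A solvent blank was included.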

[2] = tested on: Escherichia coli; assay: Antimicrobial activity against Escherichia coli ATCC 25922 by serial broth microdilution method; assay type: functional; summary of the method: as §1
[3] = tested on: Candida albicans; assay: Antimicrobial activity against Candida albicans CIP 3153A by serial broth microdilution method; assay type: functional, organism-based
Summary of the method: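 Yeast MIC by serial broth microdilution following NCCLS, using YMA medium. Compounds were dissolved in DMSO and tested over graded concentrations from 250 to 7.8 µg/mL, with a solvent blank.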

[4] = tested on: Staphylococcus aureus; assay: Antimicrobial activity against Staphylococcus aureus ATCC 25923 by serial broth microdilution method; assay type: functional; summary of the method: as §1

Row | SMILES | Activity [1] | Activity [2] | Activity [3] | MIC [2] [µg/mL] | MIC [4] [µg/mL]
1 | CC1=C[C@]23C[C@H]1CC[C@H]2[C@]1(C)CCC[C@@](C)(C(=O)O)[C@H]1C[C@H]3O | inactive | inactive | inactive |  | 
2 | C=C1C[C@@]23CC[C@H]4[C@@](C)(CCC[C@@]4(C)C(=O)OC)[C@@H]2C[C@H](O)[C@@H]1C3 | inactive | inactive | inactive |  | 
3 | COC(=O)[C@]1(C)CCC[C@@]2(C)[C@@H]3C[C@H](OC(C)=O)[C@@H]4C[C@@]3(CC[C@@H]21)[C@H]1O[C@]14C | inactive | inactive | inactive |  | 
4 | C[C@@]12CCC[C@@](C)(C(=O)O)[C@H]1C[C@@H](O)[C@@]13C[C@@H](CC[C@@H]21)[C@]1(C)O[C@@H]13 | inactive | inactive | inactive |  | 
5 | C=C1[C@H]2C[C@@]3(CC[C@H]4[C@@](C)(CCC[C@@]4(C)C(=O)O)[C@@H]3C[C@@H]2OC(C)=O)[C@H]1O | inactive | inactive | inactive |  | 
6 | C=C1C[C@]23C[C@H]1[C@@H](OC(C)=O)C[C@H]2[C@]1(C)CCC[C@@](C)(C(=O)O)[C@H]1C[C@H]3O | inactive | inactive | inactive |  | 
7 | NC[C@H]1O[C@H](O[C@H]2[C@H](O)[C@@H](O[C@H]3O[C@H](CO)[C@@H](O)[C@H](N)[C@H]3O)[C@H](N)C[C@@H]2N)[C@H](O)[C@@H](O)[C@@H]1O [KANAMYCIN] |  |  |  | < 7.8 | < 7.8
8 | C=C/C(C)=C\C[C@@H]1C(=C)CC[C@@H]2C(C)(C)[C@H](O)[C@@H](O)C[C@@]12C | inactive | inactive | inactive |  | 
9 | C=C1[C@H]2C[C@@]3(CC[C@H]4[C@@](C)(CCC[C@@]4(C)C(=O)OC)[C@@H]3C[C@@H]2OC(C)=O)[C@H]1O | inactive | inactive | inactive |  | 
10 | C=C1CC[C@@H]2[C@H]([C@H]3[C@H]1CC[C@@]3(O)CO)C2(C)C | inactive | inactive | inactive |  | 
11 | CC(=O)O[C@H]1C[C@@H]2[C@@]3(C=C(C=O)[C@H]1C3)CC[C@H]1[C@@]2(C)CCC[C@@]1(C)C(=O)O | inactive | inactive | inactive |  | 
12 | COC(=O)[C@]1(C)CCC[C@@]2(C)[C@@H]3C[C@H](OC(C)=O)[C@@H]4C[C@]3(C=C4C)[C@H](O)C[C@@H]21 | inactive | inactive | inactive |  | 
13 | COC(=O)[C@]1(C)CCC[C@@]2(C)[C@@H]3C[C@H](OC(C)=O)[C@@H]4C[C@]3(C=C4C=O)CC[C@@H]21 | inactive | inactive | inactive |  | 62.5 (≈ 161 µM)
